The target in this assay is T1, human GPR119 receptor (G protein-coupled receptor 119) (Homo sapiens, UniProt Q8TDV5).
T1 sequence (Q8TDV5 1-335): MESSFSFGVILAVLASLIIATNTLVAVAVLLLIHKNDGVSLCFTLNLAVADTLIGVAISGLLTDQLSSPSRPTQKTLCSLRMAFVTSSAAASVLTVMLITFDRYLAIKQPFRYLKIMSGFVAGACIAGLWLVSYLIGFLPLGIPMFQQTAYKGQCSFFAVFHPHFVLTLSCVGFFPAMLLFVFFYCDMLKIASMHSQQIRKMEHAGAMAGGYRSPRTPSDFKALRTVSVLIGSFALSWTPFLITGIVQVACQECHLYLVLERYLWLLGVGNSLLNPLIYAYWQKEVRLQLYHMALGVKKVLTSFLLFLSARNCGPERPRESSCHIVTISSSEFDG
Description: HTRF cAMP accumulation assay, stable HEK293 cells. Format: cell-based. The method, boiled down:
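HEK293 cells stably transfected with human GPR119, selected in 800 µg/ml geneticin and kept in 400 µg/ml G418. Test compound in DMEM with 2.5% fatty acid-free BSA, 30 min at room temperature. HTRF read (d2-cAMP plus Eu-cryptate anti-cAMP, 2 h, ex 337/em 665 and 620 nm). cAMP taken from a standard curve; EC50 from a sigmoidal fit; five independent experiments.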

For `CCCCCCCC/C=C\CCCCCCCC(=O)NCCO` [Oleoyl ethanolamide], the response was half-maximal at 7.65 µM (EC50). Consider `CC/C=C\C/C=C\C/C=C\C/C=C\C/C=C\CCCC(=O)NCCO` [Eicosapentaenoyl ethanolamide], for which the EC50 – broadly, the concentration needed to bring the measured effect to its halfway point – worked out at 65.6 µM.

`CC(C)c1noc(C2CCN(c3ncnc(Nc4ccc(S(C)(=O)=O)cc4F)c3[N+](=O)[O-])CC2)n1` [AR231453] came in with an EC50 of 0.011 µM. Next, `CCCCC/C=C\C/C=C\CCCCCCCC(=O)NCCO` [Linoleoyl ethanolamide]: 8.11 µM.

Consider `CC/C=C\C/C=C\C/C=C\C/C=C\C/C=C\C/C=C\CCC(=O)NCCO` [Docosahexaenoyl ethanolamide], for which the midpoint of the response, the EC50, lay at 63.8 µM. The value for `CC(C)(C)OC(=O)N1CCC(OCc2nc(-c3ccncc3)no2)CC1` [PSN632408] was 7.61 µM; that for `CCCCC/C=C\C/C=C\C/C=C\C/C=C\CCCCCC(=O)NCCO` [Docosatetra-7Z,10Z,13Z,16Z-enoyl ethanolamide] was 40.2 µM; that for `CCCCC/C=C\C/C=C\C/C=C\CCCCCCC(=O)NCCO` [Dihomo-γ-linolenoyl ethanolamide] was 25.6 µM. Turning to `CCCCCCCC/C=C\CCCCCCCC(=O)NCCc1ccc(O)c(O)c1` [Oleoyl dopamine], it took 54.8 µM to reach a half-maximal effect (EC50). Next, `CCCCCCCCCCCCCCCC(=O)NCCO` [Palmitoyl ethanolamide]: 10.1 µM; `CCCCCCCC/C=C\CCCCCCCC(N)=O` [Oleamide]: 42.9 µM.

These data come from paper PMC5086809 (European journal of pharmacology, 2013).
